{
  "source": "paper PMC2738596",
  "about": "(Biochimica et biophysica acta, 2008)",
  "key": {"cardiac RyR2 [1]": {"target": "T1, cardiac RyR2 (Canis lupus familiaris, UniProt A0A8I3MT21)", "T1 sequence (A0A8I3MT21 1-4967)": "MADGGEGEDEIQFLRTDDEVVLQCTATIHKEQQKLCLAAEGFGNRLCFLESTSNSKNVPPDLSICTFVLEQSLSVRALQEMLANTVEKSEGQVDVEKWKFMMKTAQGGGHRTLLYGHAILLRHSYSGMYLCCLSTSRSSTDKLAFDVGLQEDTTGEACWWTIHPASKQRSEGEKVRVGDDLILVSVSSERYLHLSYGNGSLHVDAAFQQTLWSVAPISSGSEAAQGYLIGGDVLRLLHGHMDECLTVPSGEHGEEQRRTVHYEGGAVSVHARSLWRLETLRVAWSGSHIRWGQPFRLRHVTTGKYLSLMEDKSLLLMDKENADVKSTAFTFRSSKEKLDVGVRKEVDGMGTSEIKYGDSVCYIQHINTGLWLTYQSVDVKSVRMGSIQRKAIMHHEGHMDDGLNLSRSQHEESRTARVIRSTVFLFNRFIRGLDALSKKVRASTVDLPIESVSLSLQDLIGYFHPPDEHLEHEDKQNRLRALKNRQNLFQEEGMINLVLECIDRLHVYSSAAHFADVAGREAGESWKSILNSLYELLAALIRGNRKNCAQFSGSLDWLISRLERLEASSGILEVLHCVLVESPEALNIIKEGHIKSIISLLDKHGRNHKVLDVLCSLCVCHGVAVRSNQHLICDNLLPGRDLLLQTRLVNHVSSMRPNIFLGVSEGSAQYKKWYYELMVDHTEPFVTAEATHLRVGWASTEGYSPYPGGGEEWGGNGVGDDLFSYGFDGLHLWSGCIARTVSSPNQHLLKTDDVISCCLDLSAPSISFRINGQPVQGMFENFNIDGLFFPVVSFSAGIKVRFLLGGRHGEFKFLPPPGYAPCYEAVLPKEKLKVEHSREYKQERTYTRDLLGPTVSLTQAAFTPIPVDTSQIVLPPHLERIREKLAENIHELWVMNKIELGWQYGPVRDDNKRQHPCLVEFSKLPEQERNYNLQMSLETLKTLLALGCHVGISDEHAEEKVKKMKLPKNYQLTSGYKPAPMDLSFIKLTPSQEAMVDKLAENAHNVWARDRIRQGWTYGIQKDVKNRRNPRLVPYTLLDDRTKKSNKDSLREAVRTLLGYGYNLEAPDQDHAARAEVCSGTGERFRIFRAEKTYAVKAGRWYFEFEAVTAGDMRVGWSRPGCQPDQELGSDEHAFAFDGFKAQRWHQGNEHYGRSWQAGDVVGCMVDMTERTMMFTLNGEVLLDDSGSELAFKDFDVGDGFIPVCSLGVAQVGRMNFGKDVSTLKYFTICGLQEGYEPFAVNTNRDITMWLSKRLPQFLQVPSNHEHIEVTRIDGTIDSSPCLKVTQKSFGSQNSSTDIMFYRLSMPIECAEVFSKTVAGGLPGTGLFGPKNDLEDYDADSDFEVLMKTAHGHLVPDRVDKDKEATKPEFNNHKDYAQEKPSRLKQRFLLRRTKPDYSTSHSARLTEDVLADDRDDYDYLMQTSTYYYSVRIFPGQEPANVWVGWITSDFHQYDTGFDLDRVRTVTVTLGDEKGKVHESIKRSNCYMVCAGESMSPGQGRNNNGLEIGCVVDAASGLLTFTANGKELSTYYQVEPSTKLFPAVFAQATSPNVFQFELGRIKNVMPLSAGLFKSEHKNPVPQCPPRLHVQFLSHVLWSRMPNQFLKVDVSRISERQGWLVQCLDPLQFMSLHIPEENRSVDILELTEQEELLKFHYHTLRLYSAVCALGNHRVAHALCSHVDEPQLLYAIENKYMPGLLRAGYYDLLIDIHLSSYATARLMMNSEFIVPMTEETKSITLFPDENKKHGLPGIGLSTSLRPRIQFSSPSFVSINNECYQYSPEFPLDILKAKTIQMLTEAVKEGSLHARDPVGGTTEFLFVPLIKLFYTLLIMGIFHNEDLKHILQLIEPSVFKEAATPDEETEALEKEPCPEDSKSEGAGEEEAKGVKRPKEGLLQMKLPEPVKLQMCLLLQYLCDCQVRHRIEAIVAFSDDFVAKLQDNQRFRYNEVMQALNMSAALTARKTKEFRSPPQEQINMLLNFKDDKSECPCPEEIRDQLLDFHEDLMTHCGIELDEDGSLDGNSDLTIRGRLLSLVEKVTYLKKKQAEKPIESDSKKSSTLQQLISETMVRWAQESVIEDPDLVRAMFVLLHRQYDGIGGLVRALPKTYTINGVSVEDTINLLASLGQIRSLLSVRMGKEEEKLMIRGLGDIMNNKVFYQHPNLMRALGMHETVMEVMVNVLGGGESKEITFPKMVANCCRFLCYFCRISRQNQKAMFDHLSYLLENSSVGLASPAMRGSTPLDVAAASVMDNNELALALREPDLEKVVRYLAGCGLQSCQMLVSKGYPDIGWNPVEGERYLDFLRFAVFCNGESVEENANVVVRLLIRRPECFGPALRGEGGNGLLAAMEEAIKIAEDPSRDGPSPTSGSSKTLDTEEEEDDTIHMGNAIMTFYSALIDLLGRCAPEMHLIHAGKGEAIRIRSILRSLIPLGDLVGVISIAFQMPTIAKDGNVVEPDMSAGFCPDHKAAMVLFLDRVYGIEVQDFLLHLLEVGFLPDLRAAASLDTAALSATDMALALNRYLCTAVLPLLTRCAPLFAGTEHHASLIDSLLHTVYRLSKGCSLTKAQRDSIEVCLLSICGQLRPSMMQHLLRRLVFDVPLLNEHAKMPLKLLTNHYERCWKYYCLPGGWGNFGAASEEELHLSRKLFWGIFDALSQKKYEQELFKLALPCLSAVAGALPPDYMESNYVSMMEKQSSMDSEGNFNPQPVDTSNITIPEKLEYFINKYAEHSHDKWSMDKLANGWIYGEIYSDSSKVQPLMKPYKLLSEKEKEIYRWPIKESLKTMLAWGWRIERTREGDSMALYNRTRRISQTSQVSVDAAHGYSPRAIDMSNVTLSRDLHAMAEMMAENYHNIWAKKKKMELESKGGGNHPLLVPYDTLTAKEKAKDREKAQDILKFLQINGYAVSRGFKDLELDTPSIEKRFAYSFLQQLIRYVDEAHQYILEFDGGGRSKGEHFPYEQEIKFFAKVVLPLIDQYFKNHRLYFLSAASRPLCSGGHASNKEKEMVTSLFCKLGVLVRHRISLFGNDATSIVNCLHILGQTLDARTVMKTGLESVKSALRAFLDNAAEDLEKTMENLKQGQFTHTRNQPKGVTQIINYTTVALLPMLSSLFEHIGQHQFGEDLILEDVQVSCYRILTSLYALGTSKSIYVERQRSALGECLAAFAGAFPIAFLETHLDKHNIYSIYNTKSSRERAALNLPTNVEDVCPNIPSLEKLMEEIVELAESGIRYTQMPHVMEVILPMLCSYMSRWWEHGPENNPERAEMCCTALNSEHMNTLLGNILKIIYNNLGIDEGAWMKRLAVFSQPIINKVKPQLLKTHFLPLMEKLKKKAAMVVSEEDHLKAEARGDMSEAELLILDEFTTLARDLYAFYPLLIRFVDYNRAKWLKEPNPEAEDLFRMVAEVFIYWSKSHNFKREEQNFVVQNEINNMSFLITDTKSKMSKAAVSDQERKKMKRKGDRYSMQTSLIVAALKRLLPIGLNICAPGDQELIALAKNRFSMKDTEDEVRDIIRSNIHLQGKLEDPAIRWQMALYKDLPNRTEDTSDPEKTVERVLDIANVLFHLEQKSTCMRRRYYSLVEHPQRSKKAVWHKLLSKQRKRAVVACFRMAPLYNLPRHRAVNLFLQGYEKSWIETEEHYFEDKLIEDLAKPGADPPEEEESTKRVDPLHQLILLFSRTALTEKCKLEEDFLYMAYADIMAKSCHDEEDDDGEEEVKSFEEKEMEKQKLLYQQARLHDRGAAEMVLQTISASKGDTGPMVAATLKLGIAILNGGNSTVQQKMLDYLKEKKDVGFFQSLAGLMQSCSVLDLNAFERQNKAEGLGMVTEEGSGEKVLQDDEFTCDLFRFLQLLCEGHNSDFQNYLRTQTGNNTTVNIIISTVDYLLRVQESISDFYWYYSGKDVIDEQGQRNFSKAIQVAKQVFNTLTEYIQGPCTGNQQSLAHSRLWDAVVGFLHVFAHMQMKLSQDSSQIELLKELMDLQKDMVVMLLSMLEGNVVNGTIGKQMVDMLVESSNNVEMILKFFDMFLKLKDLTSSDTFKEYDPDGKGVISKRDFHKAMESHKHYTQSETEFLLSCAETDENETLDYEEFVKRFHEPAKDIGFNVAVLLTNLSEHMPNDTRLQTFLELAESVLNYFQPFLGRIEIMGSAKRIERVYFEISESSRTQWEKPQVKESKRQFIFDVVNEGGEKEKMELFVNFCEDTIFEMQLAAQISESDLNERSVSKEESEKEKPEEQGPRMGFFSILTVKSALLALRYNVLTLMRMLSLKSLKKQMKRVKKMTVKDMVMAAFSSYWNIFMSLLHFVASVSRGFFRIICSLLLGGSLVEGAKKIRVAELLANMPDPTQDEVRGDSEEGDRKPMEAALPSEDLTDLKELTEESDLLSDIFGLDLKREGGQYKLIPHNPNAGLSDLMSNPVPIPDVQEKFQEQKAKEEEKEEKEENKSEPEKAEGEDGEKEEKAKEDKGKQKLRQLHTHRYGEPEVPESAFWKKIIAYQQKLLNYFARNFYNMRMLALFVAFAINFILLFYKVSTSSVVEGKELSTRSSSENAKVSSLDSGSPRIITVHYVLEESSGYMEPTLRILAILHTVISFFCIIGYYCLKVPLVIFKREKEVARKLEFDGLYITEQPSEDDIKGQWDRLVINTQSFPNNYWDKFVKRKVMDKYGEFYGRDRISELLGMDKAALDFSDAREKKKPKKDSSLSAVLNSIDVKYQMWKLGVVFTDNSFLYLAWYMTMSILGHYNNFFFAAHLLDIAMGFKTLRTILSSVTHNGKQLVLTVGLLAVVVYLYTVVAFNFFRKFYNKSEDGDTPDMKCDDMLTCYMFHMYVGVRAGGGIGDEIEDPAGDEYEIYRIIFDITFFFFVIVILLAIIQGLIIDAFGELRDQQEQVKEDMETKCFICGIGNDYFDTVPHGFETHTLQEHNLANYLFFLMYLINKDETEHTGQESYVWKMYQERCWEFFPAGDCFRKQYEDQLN", "assay_type": "biochemical, dog"}, "cardiac RyR2 [2]": {"target": "T1, cardiac RyR2", "test": "Induction of subconductance states", "assay_type": "biochemical, dog", "outline": "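Dog ventricular SR microsomes fused into PE/PS/PC (5:4:1) bilayers. Solutions: cis HEPES 250 mM/Tris 118 mM, trans HEPES 250 mM/Ca(OH)2 53 mM, pH 7.4. Cytosolic Ca2+ buffered with BAPTA/dibromo-BAPTA; Ca2+/caffeine-activated channel; peptide added cis. Four-minute records were filtered at 500 Hz (Vm ≥0) or 400 Hz (Vm <0). P_substate = substate time/total time, scored frame-by-frame (100 ms frames, events >3 ms) or from Gaussian-fitted all-points histograms. Paired t-test.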"}, "ryanodine-modified RyR2": {"target": "ryanodine-modified RyR2 (Canis lupus familiaris, UniProt A0A8I3MT21)", "sequence (A0A8I3MT21 1-4967)": "as above", "test": "Peptide/IpTxA action on ryanodine-modified RyR2 in planar lipid bilayers", "assay_type": "biochemical, dog"}, "RyR2 with IpTxA": {"test_system": "RyR2 with IpTxA", "test": "Interaction of peptides with IpTxA-modified RyR2 in planar lipid bilayers", "assay_type": "biochemical, dog", "settings": "for apparent dissociation constant from RyR2 (1/dwell time): 500 µM KIFMK", "outline": "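Dog cardiac RyR2 was recorded in planar bilayers with HEPES-Ca2+ trans and HEPES-Tris cis at pH 7.4, Ca2+/caffeine-activated, with cytosolic IpTxA at 50 nM and Vm +10 mV. Peptide was then added cis. Block events (dwell time, number, P_block = fraction of time at baseline) were scored frame-by-frame on 4-min records, separately during full openings and during IpTxA-induced substates. Means ± S.E.M.; paired t-test.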"}, "RyR2 (ryanodol-modified)": {"target": "RyR2 (ryanodol-modified) (Canis lupus familiaris, UniProt A0A8I3MT21)", "sequence (A0A8I3MT21 1-4967)": "as above", "assay_type": "biochemical, dog", "settings": "for probability of ryanodol-induced modification: n=5 paired (Fig. 6)"}, "SR microsomes": {"test_system": "SR microsomes", "settings": "ref [19], [26], [55]; cited from earlier work"}, "RyRs": {"test_system": "RyRs", "settings": "ryanodine locks channels open; ref [3], [45]; cited from earlier work"}, "[3]": {"settings": "500 µM KIFMK, frame by frame analysis"}, "[4]": {"settings": "Shaker B 2 µM n=4, KIFMK 500 µM n=8"}, "[5]": {"settings": "IpTxA plus ryanodol, +10 mV, 40 min"}, "[6]": {"settings": "ryanodol, control before IpTxA (Fig. 7A, B)"}},
  "note": "“Also recorded” adds a separate entry of the source. Read-outs that look alike come from different tables or passages of the source. Ends that are not written are not given here.",
  "data": [
    {"molecule": "CC[C@H](C)[C@H](NC(=O)[C@H](CCCCN)NC(C)=O)C(=O)N[C@@H](Cc1ccccc1)C(=O)N[C@@H](CCSC)C(=O)N[C@@H](CCCCN)C(N)=O", "note": "[KIFMK, acetyl-KIFMK-amide]", "values": [
      {"measurement": "duration of block events", "setting": "cardiac RyR2 [1]; 0 mV", "value": "intermediate duration"},
      {"measurement": "mean duration of block events", "setting": "cardiac RyR2 [1]; 0 mV, Peptide A n=4, KIFMK n=6, mean ± SEM", "value": "5.3 ± 0.3", "unit": "ms"},
      {"measurement": "d (fraction of the membrane potential acting at the site)", "setting": "cardiac RyR2 [1]; Woodhull fit, z = 6 Peptide A, 7 Shaker B, 2 KIFMK", "value": "1.2 ± 0.3"},
      {"measurement": "increase in frequency of substates", "setting": "cardiac RyR2 [2]; 500 µM KIFMK vs before addition, n=5 paired observations", "value": "37 ± 9", "unit": "times"},
      {"measurement": "substate level 1, of full conductance", "setting": "cardiac RyR2 [2]; [3]", "value": "~ 27.3 ± 0.3%"},
      {"measurement": "substate level 2, of full conductance", "setting": "cardiac RyR2 [2]; [3]", "value": "~48.6 ± 0.7", "unit": "%"},
      {"measurement": "substate level 3, of full conductance", "setting": "cardiac RyR2 [2]; [3]", "value": "~72.3 ± 0.5", "unit": "%"},
      {"measurement": "frequency of substates", "setting": "cardiac RyR2 [2]; 500 µM KIFMK, n=5 paired observations, control 0.9 ± 0.3", "value": "22.1 ± 4.4", "unit": "events/min"},
      {"measurement": "substate amplitude level 1, in the absence of ryanodine", "setting": "cardiac RyR2 [2]; KIFMK, n=8", "value": "27 ± 1", "unit": "%"},
      {"measurement": "substate amplitude level 3, in the absence of ryanodine", "setting": "cardiac RyR2 [2]; KIFMK, n=8", "value": "74 ± 2", "unit": "%"},
      {"measurement": "substate level, ~30% of full RyR2 conductance", "setting": "cardiac RyR2 [2]; discussion summary", "value": "~ 30%"},
      {"measurement": "substate level, ~50% of full RyR2 conductance", "setting": "cardiac RyR2 [2]; discussion summary", "value": "~50", "unit": "%"},
      {"measurement": "substate level, ~70% of full RyR2 conductance", "setting": "cardiac RyR2 [2]; discussion summary", "value": "~70", "unit": "%"},
      {"measurement": "predominant substate level, of the ryanodine-modified conductance", "setting": "ryanodine-modified RyR2; KIFMK 500 µM", "value": "~ 52%"},
      {"measurement": "block dwell time", "setting": "ryanodine-modified RyR2; KIFMK 500 µM, ryanodine-modified, n=6", "value": "29.9 ± 10.5", "unit": "ms"},
      {"measurement": "increase of block dwell time with ryanodine", "setting": "ryanodine-modified RyR2; KIFMK 500 µM, n=6", "value": "316 ± 62", "unit": "%"},
      {"measurement": "substate amplitude level 1, of full openings of ryanodine-modified channel", "setting": "ryanodine-modified RyR2; [4]", "value": "31 ± 1", "unit": "%"},
      {"measurement": "substate amplitude level 2, of full openings of ryanodine-modified channel", "setting": "ryanodine-modified RyR2; [4]", "value": "51 ± 1", "unit": "%"},
      {"measurement": "substate amplitude level 3, of full openings of ryanodine-modified channel", "setting": "ryanodine-modified RyR2; [4]", "value": "75 ± 1", "unit": "%"},
      {"measurement": "decrease of probability of block on changing 0 mV to +20 mV", "setting": "ryanodine-modified RyR2; in the presence of ryanodine", "value": 83, "unit": "%"},
      {"measurement": "decrease of probability of substates on changing 0 mV to +20 mV", "setting": "ryanodine-modified RyR2; in the presence of ryanodine", "value": 61, "unit": "%"},
      {"measurement": "action during IpTxA-induced substates versus full openings", "setting": "RyR2 with IpTxA; 50 nM IpTxA, +10 mV, Peptide A 20 µM, Shaker B 40 µM, KIFMK 500 µM", "value": "able to block the IpTxA-modified channel; also recorded: the probability of blocking the channels was significantly lower during IpTxA-induced substates than during full openings"},
      {"measurement": "apparent dissociation constant from RyR2 (1/dwell time)", "setting": "RyR2 with IpTxA; during IpTxA substates, 50 nM IpTxA, +10 mV", "value": 3.1, "unit": "s⁻¹"},
      {"measurement": "apparent dissociation constant from RyR2 (1/dwell time)", "setting": "RyR2 with IpTxA; during full openings, 50 nM IpTxA, +10 mV", "value": 166, "unit": "s⁻¹"},
      {"measurement": "action during IpTxA-ryanodine sub-substates", "setting": "RyR2 with IpTxA; ryanodine-modified RyR2 with IpTxA, results not shown", "value": "only induced some block events"}
    ]},
    {"molecule": "Cn1c(=O)c2c(ncn2C)n(C)c1=O", "note": "[caffeine]", "values": [
      {"measurement": "Po with Ca2+ and caffeine", "setting": "cardiac RyR2 [1]; most channels, Ca2+ 10 µM + caffeine 5 mM, before peptides", "value": "> 0.9"}
    ]},
    {"molecule": "CC(C)[C@@]1(O)[C@@H](O)[C@@]2(O)[C@@]3(C)C[C@]4(O)O[C@@]5([C@H](O)[C@@H](C)CC[C@]35O)[C@@]2(O)[C@]14C", "note": "[ryanodol]", "values": [
      {"measurement": "probability of R (ryanodol alone) after IpTxA", "setting": "RyR2 (ryanodol-modified); 50 nM IpTxA", "value": "decreased dramatically"},
      {"measurement": "probability of ryanodol-induced modification", "setting": "RyR2 (ryanodol-modified); 20 µM ryanodol, 0 mV, before Peptide A", "value": "0.58 ± 0.04"},
      {"measurement": "probability of ryanodol-induced modification", "setting": "RyR2 (ryanodol-modified); 20 µM ryanodol, 0 mV, with 5 µM Peptide A", "value": "0.76 ± 0.05"},
      {"measurement": "action on ryanodol-modified RyR2 or on ryanodol binding", "setting": "RyR2 (ryanodol-modified); 20 µM ryanodol, 5 µM Peptide A, 0 mV", "value": "increased dwell times for ryanodol-modified states"},
      {"measurement": "number of R substate events", "setting": "RyR2 (ryanodol-modified); [5]", "value": 98, "unit": "events"},
      {"measurement": "number of transitions R→Open", "setting": "RyR2 (ryanodol-modified); [5]", "value": 5, "unit": "times"},
      {"measurement": "number of transitions i→R+i", "setting": "RyR2 (ryanodol-modified); [5]", "value": 6, "unit": "times"},
      {"measurement": "decrease of probability of ryanodol modification from 0 to +20 mV", "setting": "RyR2 (ryanodol-modified); n=6", "value": "52 ± 11", "unit": "%"},
      {"measurement": "relative rate of transition i→R+i", "setting": "RyR2 (ryanodol-modified); ryanodol binding to IpTxA-modified channel, +10 mV", "value": 14.6},
      {"measurement": "relative rate of transition Open→R", "setting": "RyR2 (ryanodol-modified); ryanodol binding to open channel, +10 mV", "value": 130},
      {"measurement": "relative rate of transition R+i→i", "setting": "RyR2 (ryanodol-modified); ryanodol dissociation with IpTxA bound, +10 mV", "value": 144},
      {"measurement": "preferred sequence of binding Open→R→R+i, share of cases", "setting": "RyR2 (ryanodol-modified); ryanodol first, then IpTxA, +10 mV", "value": 93, "unit": "%"},
      {"measurement": "probability of full opening", "setting": "RyR2 (ryanodol-modified); [6]", "value": "~ 80%"},
      {"measurement": "probability of ryanodol state", "setting": "RyR2 (ryanodol-modified); [6]", "value": "~ 20%"},
      {"measurement": "total probability of ryanodol binding (R and R+i), increased", "setting": "RyR2 (ryanodol-modified); with 50 nM IpTxA, all voltages tested but +30 mV", "value": "~ 40%"}
    ]},
    {"molecule": "TSAQKAKAEERKRRKMSRGL [Peptide A]", "values": [
      {"measurement": "[3H] ryanodine binding to SR microsomes", "setting": "SR microsomes", "value": "enhances [^3H] ryanodine binding to SR microsomes"}
    ]},
    {"molecule": "ryanodine", "values": [
      {"measurement": "effect of ryanodine on channel gating", "setting": "ryanodine-modified RyR2; 2 µM ryanodine", "value": "channels are locked open; closures are brief and extremely rare"},
      {"measurement": "slope conductance of modified state, of full openings", "setting": "RyRs", "value": "~ 40%"}
    ]}
  ]
}
